According to ChEMBL document CHEMBL4689842, “EUbOPEN Chemogenomics Library wave 1” (2021):

Legend:
Type in all cases: toxicity, cell-based
Fibroblast [1] = test: Incucyte cell viability with human fibroblast; settings: 10 µM, compound concentration 10 uM; note: filed as whole numbers so only -1 and 0 and 1 occur
U2OS = test: Incucyte cell viability with U2OS; settings: human, 10 µM, compound concentration 10 uM; note: filed as whole numbers so only -1 and 0 and 1 occur
HEK-293T = test: Incucyte cell viability with HEK293T; settings: human, 10 µM, compound concentration 10 uM; note: filed as whole numbers so only -1 and 0 and 1 occur
Fibroblast [2] = test: Multiplex assay against human fibroblast
Outline: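 Phenotypes for tubulin, mitochondrial mass and membrane permeability are expressed as per cents of healthy-nucleus cells. Cells were stained live at seeding with Hoechst33342, BioTracker Green Microtubule Cytoskeleton Dye, MitoTracker Red and Annexin V Alexa Fluor 680, then imaged after compound addition on a CQ1 microscope at 37°C and 5% CO2. Machine-learning gating in CellPathfinder separated Hoechst high-intensity objects from normal cells, divided normal cells by nuclear state (healthy, pyknosed, fragmented) and divided pyknosed cells into mitotic or apoptotic.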

[3] = 0 h, replicate number 1, timepoint 0 hours
[4] = 6 h, replicate number 1, timepoint 6 hours
[5] = 12 h, replicate number 1, timepoint 12 hours
[6] = 18 h, replicate number 1, timepoint 18 hours
[7] = 24 h, replicate number 1, timepoint 24 hours
[8] = 12 h, 1 µM, compound concentration 1 uM, replicate 1
[9] = 12 h, 1 µM, compound concentration 1 uM, replicate 2
[10] = 12 h, 10 µM, compound concentration 10 uM, replicate 1
[11] = 12 h, 10 µM, compound concentration 10 uM, replicate 2
[12] = 24 h, 1 µM, compound concentration 1 uM, replicate 1
[13] = 24 h, 1 µM, compound concentration 1 uM, replicate 2
[14] = 24 h, 10 µM, compound concentration 10 uM, replicate 1
[15] = 24 h, 10 µM, compound concentration 10 uM, replicate 2

SMILES: N#Cc1cnc(Nc2cc(NC[C@H]3CNCCO3)c(C(F)(F)F)cn2)cn1 [SRA-737]
- Growth Rate (Fibroblast [1]; [3]): 0
- Growth Rate (Fibroblast [1]; [4]): 1
- Growth Rate (Fibroblast [1]; [5]): 1
- Growth Rate (Fibroblast [1]; [6]): 1
- Growth Rate (Fibroblast [1]; [7]): 0
- Growth Rate (Fibroblast [1]; 24 h, replicate number 2, timepoint 24 hours): 1
- Growth Rate (U2OS; [3]): 1
- Growth Rate (U2OS; 0 h, replicate number 2, timepoint 0 hours): 0
- Growth Rate (U2OS; [4]): 0
- Growth Rate (U2OS; [5]): 0
- Growth Rate (U2OS; [6]): 0
- Growth Rate (U2OS; [7]): 0
- Growth Rate (HEK-293T; [3]): 0
- Growth Rate (HEK-293T; [4]): 0
- Growth Rate (HEK-293T; [5]): 0
- Growth Rate (HEK-293T; [6]): 0
- Growth Rate (HEK-293T; [7]): 0
- Population Apoptotic (%) (Fibroblast [2]; [8]): 65%
- Population Fragmented Nuclei (%) (Fibroblast [2]; [8]): 23%
- Population Healthy Nuclei (%) (Fibroblast [2]; [8]): 59%
- Population Hoechst High Intensity Objects (%) (Fibroblast [2]; [8]): 13%
- Population Membrane Permeable-Phenotype (%) (Fibroblast [2]; [8]): 9%
- Population Mitochondria Different-Phenotype (%) (Fibroblast [2]; [8]): 1%
- Population Mitotic Cells (%) (Fibroblast [2]; [8]): 34%
- Population Normal (%) (Fibroblast [2]; [8]): 86%
- Population Tubulin-Different-Phenotype (%) (Fibroblast [2]; [8]): 4%
- Total Cell Count (Fibroblast [2]; [8]): 196
- Population Apoptotic (%) (Fibroblast [2]; [9]): 37%
- Population Fragmented Nuclei (%) (Fibroblast [2]; [9]): 60%
- Population Healthy Nuclei (%) (Fibroblast [2]; [9]): 21%
- Population Hoechst High Intensity Objects (%) (Fibroblast [2]; [9]): 35%
- Population Membrane Permeable-Phenotype (%) (Fibroblast [2]; [9]): 10%
- Population Mitochondria Different-Phenotype (%) (Fibroblast [2]; [9]): 0%
- Population Mitotic Cells (%) (Fibroblast [2]; [9]): 62%
- Population Normal (%) (Fibroblast [2]; [9]): 64%
- Population Pyknosed Nuclei (%) (Fibroblast [2]; [9]): 17%
- Population Tubulin-Different-Phenotype (%) (Fibroblast [2]; [9]): 0%
- Total Cell Count (Fibroblast [2]; [9]): 71
- Population Apoptotic (%) (Fibroblast [2]; [10]): 69%
- Population Fragmented Nuclei (%) (Fibroblast [2]; [10]): 33%
- Population Healthy Nuclei (%) (Fibroblast [2]; [10]): 53%
- Population Hoechst High Intensity Objects (%) (Fibroblast [2]; [10]): 12%
- Population Membrane Permeable-Phenotype (%) (Fibroblast [2]; [10]): 11%
- Population Mitochondria Different-Phenotype (%) (Fibroblast [2]; [10]): 1%
- Population Mitotic Cells (%) (Fibroblast [2]; [10]): 30%
- Population Normal (%) (Fibroblast [2]; [10]): 87%
- Population Pyknosed Nuclei (%) (Fibroblast [2]; [10]): 13%
- Population Tubulin-Different-Phenotype (%) (Fibroblast [2]; [10]): 8%
- Total Cell Count (Fibroblast [2]; [10]): 288
- Population Apoptotic (%) (Fibroblast [2]; [11]): 28%
- Population Fragmented Nuclei (%) (Fibroblast [2]; [11]): 58%
- Population Healthy Nuclei (%) (Fibroblast [2]; [11]): 28%
- Population Hoechst High Intensity Objects (%) (Fibroblast [2]; [11]): 34%
- Population Membrane Permeable-Phenotype (%) (Fibroblast [2]; [11]): 7%
- Population Mitochondria Different-Phenotype (%) (Fibroblast [2]; [11]): 35%
- Population Mitotic Cells (%) (Fibroblast [2]; [11]): 71%
- Population Normal (%) (Fibroblast [2]; [11]): 65%
- Population Pyknosed Nuclei (%) (Fibroblast [2]; [11]): 14%
- Population Tubulin-Different-Phenotype (%) (Fibroblast [2]; [11]): 21%
- Total Cell Count (Fibroblast [2]; [11]): 76
- Population Apoptotic (%) (Fibroblast [2]; [12]): 50%
- Population Fragmented Nuclei (%) (Fibroblast [2]; [12]): 31%
- Population Healthy Nuclei (%) (Fibroblast [2]; [12]): 56%
- Population Hoechst High Intensity Objects (%) (Fibroblast [2]; [12]): 9%
- Population Membrane Permeable-Phenotype (%) (Fibroblast [2]; [12]): 7%
- Population Mitochondria Different-Phenotype (%) (Fibroblast [2]; [12]): 2%
- Population Mitotic Cells (%) (Fibroblast [2]; [12]): 50%
- Population Normal (%) (Fibroblast [2]; [12]): 90%
- Population Pyknosed Nuclei (%) (Fibroblast [2]; [12]): 11%
- Population Tubulin-Different-Phenotype (%) (Fibroblast [2]; [12]): 1%
- Total Cell Count (Fibroblast [2]; [12]): 205
- Population Apoptotic (%) (Fibroblast [2]; [13]): 42%
- Population Fragmented Nuclei (%) (Fibroblast [2]; [13]): 63%
- Population Healthy Nuclei (%) (Fibroblast [2]; [13]): 22%
- Population Hoechst High Intensity Objects (%) (Fibroblast [2]; [13]): 24%
- Population Membrane Permeable-Phenotype (%) (Fibroblast [2]; [13]): 9%
- Population Mitochondria Different-Phenotype (%) (Fibroblast [2]; [13]): 9%
- Population Mitotic Cells (%) (Fibroblast [2]; [13]): 57%
- Population Normal (%) (Fibroblast [2]; [13]): 75%
- Population Pyknosed Nuclei (%) (Fibroblast [2]; [13]): 14%
- Population Tubulin-Different-Phenotype (%) (Fibroblast [2]; [13]): 18%
- Total Cell Count (Fibroblast [2]; [13]): 65
- Population Apoptotic (%) (Fibroblast [2]; [14]): 71%
- Population Fragmented Nuclei (%) (Fibroblast [2]; [14]): 41%
- Population Healthy Nuclei (%) (Fibroblast [2]; [14]): 48%
- Population Hoechst High Intensity Objects (%) (Fibroblast [2]; [14]): 18%
- Population Membrane Permeable-Phenotype (%) (Fibroblast [2]; [14]): 9%
- Population Mitochondria Different-Phenotype (%) (Fibroblast [2]; [14]): 2%
- Population Mitotic Cells (%) (Fibroblast [2]; [14]): 28%
- Population Normal (%) (Fibroblast [2]; [14]): 81%
- Population Pyknosed Nuclei (%) (Fibroblast [2]; [14]): 10%
- Population Tubulin-Different-Phenotype (%) (Fibroblast [2]; [14]): 15%
- Total Cell Count (Fibroblast [2]; [14]): 342
- Population Apoptotic (%) (Fibroblast [2]; [15]): 28%
- Population Fragmented Nuclei (%) (Fibroblast [2]; [15]): 59%
- Population Healthy Nuclei (%) (Fibroblast [2]; [15]): 26%
- Population Hoechst High Intensity Objects (%) (Fibroblast [2]; [15]): 27%
- Population Membrane Permeable-Phenotype (%) (Fibroblast [2]; [15]): 15%
- Population Mitochondria Different-Phenotype (%) (Fibroblast [2]; [15]): 30%
- Population Mitotic Cells (%) (Fibroblast [2]; [15]): 71%
- Population Normal (%) (Fibroblast [2]; [15]): 72%
- Population Pyknosed Nuclei (%) (Fibroblast [2]; [15]): 14%
- Population Tubulin-Different-Phenotype (%) (Fibroblast [2]; [15]): 30%
- Total Cell Count (Fibroblast [2]; [15]): 68
